From ChEMBL document CHEMBL4219118, “Cathepsin B inhibitors: Further exploration of the nitroxoline core” (Bioorg Med Chem Lett, 2018)
Calls of active or inactive are those of the source. No cut-off for these calls is given here.

Tests used:
Procathepsin L = Procathepsin L (Homo sapiens, UniProt P07711); assay: Competitive inhibition of recombinant human cathepsin L expressed in Escherichia coli assessed as inhibitory constant for enzyme-inhibitor complex using Z-FR-AMC as substrate in presence of pH 6 phosphate buffer by fluorescence assay
Cathepsin B [1] = molecular target: T1, Cathepsin B (Homo sapiens, UniProt P07858); assay: Mixed inhibition of recombinant human cathepsin B exopeptidase activity assessed as inhibitory constant for enzyme-inhibitor complex using Abz-Gly-Ile-Val-Arg-Ala-Lys(Dnp)-OH as substrate in presence of pH 5 acetate buffer by fluorescence assay
MCF-10A-neoT [2] = assay: Cytotoxicity against human MCF10AneoT cells assessed as decrease in cell viability after 72 hrs by MTS assay; type: cell-based
Cathepsin B [3] = molecular target: T1, Cathepsin B; assay: Mixed inhibition of recombinant human cathepsin B exopeptidase activity assessed as inhibitory constant for enzyme-substrate-inhibitor complex using Abz-Gly-Ile-Val-Arg-Ala-Lys(Dnp)-OH as substrate in presence of pH 5 acetate buffer by fluorescence assay
Cathepsin B [4] = molecular target: T1, Cathepsin B; assay: Mixed inhibition of recombinant human cathepsin B endopeptidase activity assessed as inhibitory constant for enzyme-inhibitor complex using Z-Arg-Arg-AMC as substrate in presence of pH 6 phosphate buffer by fluorescence assay
Cathepsin B [5] = molecular target: T1, Cathepsin B; assay: Inhibition of cathepsin B in human MCF-10A neoT cells assessed as proteolysis of extracellular membrane by measuring decrease in extracellular degradation of DQ-collagen 4 at 2.5 uM incubated for 6 hrs measured for 2 hrs by fluorescence based spectrofluorimetric assay; type: cell-based
Method in brief: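 MCF-10A neoT cells (5 × 10⁴) exposed to compound or DMSO vehicle control with DQ-collagen IV. Fluorescence of the extracellular cleavage product measured by spectrofluorimetry. Mean ± SEM of n = 3 experiments, each in six replicates.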

Cathepsin B [6] = molecular target: T1, Cathepsin B; assay: Mixed inhibition of recombinant human cathepsin B endopeptidase activity assessed as inhibitory constant for enzyme-substrate-inhibitor complex using Z-Arg-Arg-AMC as substrate in presence of pH 6 phosphate buffer by fluorescence assay
MCF-10A-neoT [7] = assay: Antiinvasive activity against human MCF10AneoT cells at 2.5 uM incubated for 1 hr measured every 15 mins for 72 hrs by real time xCELLigence assay relative to control; type: functional, cell-based
Method in brief: (§1)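 MCF-10A neoT cells (3 × 10⁴) seeded on Matrigel-coated (1 mg/mL) upper compartments of CIM-plates. Compound or DMSO (0.05%) added to growth medium in both upper and lower compartments. Invasion followed by impedance (cell index) for 72 h. Slopes (1/h) between 4 and 14 h converted to percentage invasion versus DMSO. Means of n = 2, each run in triplicate.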

Cathepsin B [8] = molecular target: T1, Cathepsin B; assay: Competitive inhibition of recombinant human cathepsin B endopeptidase activity assessed as inhibitory constant for enzyme-inhibitor complex using Z-Arg-Arg-AMC as substrate in presence of pH 4.5 acetate buffer by fluorescence assay
Method in brief: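 Recombinant cathepsin B endopeptidase activity assayed with the small substrate Z-Arg-Arg-AMC at pH 4.5. Acidic conditions chosen to shift the enzyme toward the closed (exopeptidase) conformation. Ki reported.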

Pro-cathepsin H [9] = molecular target: T2, Pro-cathepsin H (Homo sapiens, UniProt P09668); assay: Non-competitive inhibition of human liver cathepsin H assessed as inhibitory constant for enzyme-inhibitor complex using R-AMC as substrate in presence of pH 6 phosphate buffer by fluorescence assay
T2 sequence (P09668 whole entry): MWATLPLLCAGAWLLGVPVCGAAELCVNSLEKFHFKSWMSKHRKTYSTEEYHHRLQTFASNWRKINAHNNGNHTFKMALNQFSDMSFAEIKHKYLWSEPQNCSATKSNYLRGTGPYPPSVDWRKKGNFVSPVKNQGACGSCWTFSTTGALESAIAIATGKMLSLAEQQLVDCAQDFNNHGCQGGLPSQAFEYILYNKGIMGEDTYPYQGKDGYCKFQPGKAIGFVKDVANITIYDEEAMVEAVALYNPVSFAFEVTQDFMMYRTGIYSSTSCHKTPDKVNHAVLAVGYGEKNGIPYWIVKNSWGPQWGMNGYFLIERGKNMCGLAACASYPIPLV

Pro-cathepsin H [10] = molecular target: T2, Pro-cathepsin H; assay: Non-competitive inhibition of human liver cathepsin H assessed as inhibitory constant for enzyme-substrate-inhibitor complex using R-AMC as substrate in presence of pH 6 phosphate buffer by fluorescence assay
Cathepsin B [11] = molecular target: T1, Cathepsin B; assay: (§2) Inhibition of cathepsin B in human MCF-10A neoT cells assessed as proteolysis of extracellular membrane by measuring decrease in intracellular degradation of DQ-collagen 4 at 25 uM incubated for 2 hrs followed by DQ-collagen addition measured for 2 hrs by propidium iodide staining based flow cytometry relative to control; type: cell-based
Method in brief: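 Intracellular DQ-collagen IV degradation in MCF-10A neoT cells (6 × 10⁴) treated with compound or DMSO, read by flow cytometry. Unlabeled cells served as background. Reduction in intracellular signal reported against DMSO as mean ± SEM, n = 3 experiments, each in duplicate.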

U-87 MG = assay: Cytotoxicity against human U87MG cells assessed as decrease in cell viability after 72 hrs by MTS assay; type: cell-based; conditions: u-87mg atcc
Cathepsin B [12] = molecular target: T1, Cathepsin B; assay: Non-competitive inhibition of recombinant human cathepsin B exopeptidase activity assessed as inhibitory constant for enzyme-substrate-inhibitor complex using Abz-Gly-Ile-Val-Arg-Ala-Lys(Dnp)-OH as substrate in presence of pH 5 acetate buffer by fluorescence assay
Cathepsin B [13] = molecular target: T1, Cathepsin B; assay: Non-competitive inhibition of recombinant human cathepsin B exopeptidase activity assessed as inhibitory constant for enzyme-inhibitor complex using Abz-Gly-Ile-Val-Arg-Ala-Lys(Dnp)-OH as substrate in presence of pH 5 acetate buffer by fluorescence assay
Cathepsin B [14] = molecular target: T1, Cathepsin B; assay: as §2, with “50” for “25”; type: cell-based
Method in brief: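 MCF-10A neoT cells (6 × 10⁴) treated with compound or DMSO. Intracellular DQ-collagen IV degradation measured by flow cytometry, with unlabeled cells as background. Reduction expressed versus DMSO. Mean of n = 3, run in duplicate.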

MCF-10A-neoT [15] = assay: Antiinvasive activity against human MCF10AneoT cells at 5 uM incubated for 1 hr measured every 15 mins for 72 hrs by real time xCELLigence assay relative to control; type: functional; method in brief: as §1
Cathepsin B [16] = molecular target: T1, Cathepsin B; assay: Inhibition of cathepsin B in human MCF-10A neoT cells assessed as proteolysis of extracellular membrane by measuring decrease in extracellular degradation of DQ-collagen 4 at 5 uM incubated for 6 hrs measured for 2 hrs by fluorescence based spectrofluorimetric assay relative to control; type: cell-based
Method in brief: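 MCF-10A neoT cells (5 × 10⁴) incubated with DQ-collagen IV in the presence of compound or DMSO. Extracellular degradation product read by spectrofluorimetry. Mean of n = 3, six replicates per experiment.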

Cathepsin B [17] = molecular target: T1, Cathepsin B; assay: Uncompetitive inhibition of recombinant human cathepsin B endopeptidase activity assessed as inhibitory constant for enzyme-substrate-inhibitor complex using Z-Arg-Arg-AMC as substrate in presence of pH 6 phosphate buffer by fluorescence assay

Chain of Procathepsin L (P07711 whole entry): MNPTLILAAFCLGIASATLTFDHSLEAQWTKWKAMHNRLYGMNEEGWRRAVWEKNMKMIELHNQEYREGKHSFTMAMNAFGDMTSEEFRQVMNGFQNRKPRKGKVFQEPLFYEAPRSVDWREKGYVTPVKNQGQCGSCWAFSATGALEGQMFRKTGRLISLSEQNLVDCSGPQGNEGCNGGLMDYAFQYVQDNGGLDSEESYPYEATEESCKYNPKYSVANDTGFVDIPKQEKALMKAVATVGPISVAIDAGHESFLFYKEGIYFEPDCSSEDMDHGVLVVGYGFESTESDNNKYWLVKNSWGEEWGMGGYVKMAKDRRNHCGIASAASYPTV

Ki (Cathepsin B [1]) [µM] | Ki (Cathepsin B [3]) [µM] | Ki (Cathepsin B [4]) [µM] | Ki (Cathepsin B [6]) [µM] | Ki (Cathepsin B [8]; read-out: Ki) [µM] | Ki (Cathepsin B [12]) [µM] | Ki (Cathepsin B [13]) [µM] | inhibition (Cathepsin B [14]) | Structure (SMILES) | Activity (MCF-10A-neoT [2]) | Activity (U-87 MG) | further results
469 | 77 | 181 | 99 | 153 | – | – | – | Cc1ccc2c([N+](=O)[O-])ccc(O)c2n1 | Non-Toxic | Non-Toxic | Ki (Procathepsin L): 122 µM; inhibition (Cathepsin B [5]): Active; Activity (MCF-10A-neoT [7]): inactive; Ki (Pro-cathepsin H [9]): 89 µM; Ki (Pro-cathepsin H [10]): 89 µM; inhibition (Cathepsin B [11]): 80%
– | – | – | – | – | – | – | inactive | CCCNC(=O)[C@H]1O[C@@H]1C(=O)N[C@H](C(=O)N1CCC[C@H]1C(=O)O)[C@@H](C)CC | – | – | Activity (MCF-10A-neoT [15]): 40%
– | – | – | – | – | 185 | 185 | 15% | N#CC1(NC(=O)c2cc([N+](=O)[O-])c3cccnc3c2O)CC1 | Non-Toxic | Non-Toxic | Ki (Procathepsin L): 195 µM; Activity (MCF-10A-neoT [15]): 70%; inhibition (Cathepsin B [16]): Active; Ki (Cathepsin B [17]): 124 µM; Ki (Cathepsin B [8]): Not Active; Ki (Pro-cathepsin H [9]): 329 µM; Ki (Pro-cathepsin H [10]): 329 µM
257 | 109 | 341 | 122 | – | – | – | – | CN(CC#N)C(=O)c1ccc2c([N+](=O)[O-])cc([N+](=O)[O-])c(O)c2n1 | – | – | –
185 | 32 | 182 | 64 | 132 | – | – | < 10% | N#CCN(Cc1ccccc1)C(=O)c1cc([N+](=O)[O-])c2cccnc2c1O | Non-Toxic | Non-Toxic | inhibition (Cathepsin B [16]): 60%
– | – | 142 | 68 | 123 | 214 | 214 | – | N#Cc1ccc2c([N+](=O)[O-])ccc(O)c2n1 | – | – | –

Second part, the compound before the results:

Structure (SMILES) | Ki (Cathepsin B [1]) [µM] | Ki (Cathepsin B [3]) [µM] | Ki (Cathepsin B [4]) [µM] | Ki (Cathepsin B [6]) [µM] | Ki (Cathepsin B [8]; read-out: Ki) [µM] | Ki (Cathepsin B [12]) [µM] | Ki (Cathepsin B [13]) [µM] | inhibition (Cathepsin B [14]) | Activity (MCF-10A-neoT [2]) | Activity (U-87 MG) | further results
O=C(c1cc([N+](=O)[O-])c2cccnc2c1O)N1CCCCC1 | – | – | 311 | 171 | – | 364 | 364 | – | – | – | –
N#CCNC(=O)c1ccc2c([N+](=O)[O-])ccc(O)c2n1 | – | – | 180 | 116 | – | 190 | 190 | – | – | – | –
CCCNC(=O)[C@H]1O[C@@H]1C(=O)N[C@H](C(=O)N1CCC[C@H]1C(=O)OC)[C@@H](C)CC | – | – | – | – | – | – | – | Active | – | – | –
CN(CC#N)C(=O)c1ccc2c([N+](=O)[O-])ccc(O)c2n1 | – | – | 102 | 263 | – | 205 | 205 | – | – | – | –
